Measured values published in ChEMBL document CHEMBL1142438, “Pivaloyloxymethyl-modified isoprenoid bisphosphonates display enhanced inhibition of cellular geranylgeranylation” (Bioorg Med Chem, 2008).
pIC50: −log10 of the molar value. Active and inactive are the calls of the source. The rule behind the calls is not given here.

Legend:
K562 [1] = assay: Inhibition of Rap1a protein modification in human K562 cells by Western blot relative to lovastatin; assay type: functional
Summary of the method: (§1)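 K562 cells in suspension culture (5 × 10^6 cells/5 ml, fresh medium) exposed 24 h to 1, 2.5, 5, 10, 25 or 50 µM compound. Protein quantified by BCA, resolved on 12% SDS gel, transferred to PVDF, probed for Rap1a with primary then secondary antibody (45 min each), ECL detection.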

K562 [2] = assay: Growth inhibition of human K562 cells after 24 hrs; assay type: functional; conditions: K562, 24 h
Summary of the method: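 K562 leukaemia cells (ATCC, grown per ATCC protocol), asynchronous suspension cultures at 5 × 10^6 cells/5 ml in fresh medium, exposed to compound for 24 h. Growth followed by 3H-thymidine incorporation. GI50 taken from quadruplicate dose–response curves.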

K562 [3] = assay: Inhibition of Rap1a protein geranylgernaylation modification in human K562 cells upto 10 uM by Western blot; assay type: functional, cell-based; summary of the method: as §1
K562 [4] = assay: Inhibition of Rap1a protein modification in human K562 cells at 50 uM by Western blot; assay type: functional, cell-based
Summary of the method: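 K562 leukemia suspension cultures (5 × 10^6 cells/5 ml, fresh medium) incubated 24 h with compound, tested over 1, 2.5, 5, 10, 25 and 50 µM. Protein quantified by BCA; lysates run on 12% gel, transferred to PVDF, probed sequentially with primary and secondary antibodies (45 min each) for Rap1a, detected by ECL chemiluminescence.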

[5] = target: T1, Geranylgeranyl pyrophosphate synthase (Homo sapiens) (UniProt O95749); assay: Inhibition of human recombinant GGDPS expressed in BL21 gold bacteria at 100 uM relative to control; parameters: scale not given: the % may be the effect or the level left
T1 sequence (whole entry): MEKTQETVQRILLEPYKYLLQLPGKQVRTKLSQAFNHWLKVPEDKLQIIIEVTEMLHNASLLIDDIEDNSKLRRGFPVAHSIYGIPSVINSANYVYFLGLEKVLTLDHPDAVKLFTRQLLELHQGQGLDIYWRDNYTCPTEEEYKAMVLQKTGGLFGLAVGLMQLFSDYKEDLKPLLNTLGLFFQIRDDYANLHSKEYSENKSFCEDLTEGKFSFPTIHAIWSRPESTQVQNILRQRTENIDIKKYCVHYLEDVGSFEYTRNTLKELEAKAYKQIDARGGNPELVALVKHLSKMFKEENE
Summary of the method: (§2)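 GST-tagged recombinant human GGDPS expressed in BL21 gold E. coli (IPTG induction), glutathione-affinity purified. Reaction: 20 µM FPP, 40 µM [14C]IPP in 50 mM imidazole pH 7.5, 0.5 mM MgCl2, 0.5 mM ZnCl2. 10-min inhibitor preincubation, substrates added together, 1 h at 37 °C. [14C]GGPP extracted into butanol and counted by scintillation; activity as % of control, n = 3.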

[6] = target: T2, Farnesyl pyrophosphate synthase (Homo sapiens, UniProt P14324); assay: Inhibition of human recombinant FDPS expressed in BL21 gold bacteria
T2 sequence (P14324 whole entry): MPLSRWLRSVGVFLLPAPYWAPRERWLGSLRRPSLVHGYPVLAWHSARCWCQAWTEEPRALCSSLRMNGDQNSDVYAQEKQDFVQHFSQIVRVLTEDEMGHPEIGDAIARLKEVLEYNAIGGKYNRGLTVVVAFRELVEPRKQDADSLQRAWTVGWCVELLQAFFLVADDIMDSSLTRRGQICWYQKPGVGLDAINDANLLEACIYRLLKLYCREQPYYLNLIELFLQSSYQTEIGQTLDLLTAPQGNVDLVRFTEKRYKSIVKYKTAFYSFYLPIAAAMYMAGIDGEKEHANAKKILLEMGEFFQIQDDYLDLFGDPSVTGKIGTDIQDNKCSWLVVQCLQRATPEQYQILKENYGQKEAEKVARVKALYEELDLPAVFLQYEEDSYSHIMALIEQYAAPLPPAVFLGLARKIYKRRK
Summary of the method: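 GST-tagged recombinant human enzyme expressed in BL21 gold bacteria (IPTG induction), purified by affinity chromatography or glutathione agarose. Reaction: 20 µM GPP, 40 µM 14C IPP in 50 mM Tris pH 7.7, 10 mM NaF, 2 mM MgCl2, 1 mg/mL BSA. 10-min preincubation with inhibitor, substrates then added; 1 h at 37 °C. Products extracted with saturated butanol; 14C incorporation by scintillation counting; n = 3.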

[7] = target: T3, Farnesyl pyrophosphate synthase (Homo sapiens) (UniProt P14324); assay: Inhibition of human recombinant FDPS expressed in BL21 gold bacteria at 100 uM relative to control; parameters: scale not given: the % may be the effect or the level left
T3 sequence (whole entry): T2 sequence (P14324 whole entry)
Summary of the method: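 GST-tagged recombinant human FDPS expressed in BL21 gold E. coli (IPTG induction), glutathione-affinity purified. Reaction: 20 µM GPP, 40 µM [14C]IPP in 50 mM Tris pH 7.7, 10 mM NaF, 2 mM MgCl2, 1 mg/mL BSA. 10-min enzyme–inhibitor preincubation, substrates added, 1 h at 37 °C. Butanol-extracted product counted by scintillation; n = 3.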

[8] = target: T1, Geranylgeranyl pyrophosphate synthase (Homo sapiens); assay: Inhibition of human recombinant GGDPS expressed in BL21 gold bacteria at 10 uM relative to control; parameters: scale not given: the % may be the effect or the level left; summary of the method: as §2

Row | SMILES | Activity (K562 [1]) [µM] | GI50 (K562 [2]) [µM] | Activity (K562 [4]) | other results
1 | CC(C)=CCC(CC=C(C)C)(P(=O)(OCOC(=O)C(C)(C)C)OCOC(=O)C(C)(C)C)P(=O)(OCOC(=O)C(C)(C)C)OCOC(=O)C(C)(C)C | 5 | 7.7 |  | Activity (K562 [3]): Active
2 | CC(C)=CCC/C(C)=C\CC(P(=O)(OCOC(=O)C(C)(C)C)OCOC(=O)C(C)(C)C)P(=O)(OCOC(=O)C(C)(C)C)OCOC(=O)C(C)(C)C | >50 | 7 | inactive | 
3 | CC(C)=CCC/C(C)=C/CC(P(=O)(O)O)P(=O)(O)O | >50 | > 100 | inactive | Activity [5]: 51%; pIC50 [6]: 4.70; Activity [7]: 11%
4 | CC(C)=CCC/C(C)=C\CC(C/C=C(\C)CCC=C(C)C)(P(=O)(O)O)P(=O)(O)O | 25 | > 100 |  | 
5 | CC(C)=CCC/C(C)=C/CC(CC=C(C)C)(P(=O)(OCOC(=O)C(C)(C)C)OCOC(=O)C(C)(C)C)P(=O)(OCOC(=O)C(C)(C)C)OCOC(=O)C(C)(C)C | 1 | 5.2 | inactive | Activity [8]: 101%
6 | CC(C)=CCC/C(C)=C/CC(CC=C(C)C)(P(=O)(O)O)P(=O)(O)O | 25 | > 100 |  | Activity [8]: 38%
7 | CC(C)=CCC/C(C)=C\CC(CC=C(C)C)(P(=O)(O)O)P(=O)(O)O | 50 | > 100 | inactive | pIC50 [6]: < 4.00
8 | CC(C)=CCC/C(C)=C/CC/C(C)=C/CC(P(=O)(OCOC(=O)C(C)(C)C)OCOC(=O)C(C)(C)C)P(=O)(OCOC(=O)C(C)(C)C)OCOC(=O)C(C)(C)C | 10 | 7.9 |  | Activity [8]: 96%
9 | CC(C)=CCC/C(C)=C\CC/C(C)=C\CC(P(=O)(O)O)P(=O)(O)O | >50 |  |  | 
10 | CC(C)=CCC/C(C)=C/CC(C/C=C(\C)CCC=C(C)C)(P(=O)(OCOC(=O)C(C)(C)C)OCOC(=O)C(C)(C)C)P(=O)(OCOC(=O)C(C)(C)C)OCOC(=O)C(C)(C)C | 10 | 58 |  | Activity [8]: 96%
11 | CC(C)=CCC(CC=C(C)C)(P(=O)(O)O)P(=O)(O)O | >50 | > 100 | inactive | 
12 | CC(C)=CCC/C(C)=C\CC(C/C=C(\C)CCC=C(C)C)(P(=O)(OCOC(=O)C(C)(C)C)OCOC(=O)C(C)(C)C)P(=O)(OCOC(=O)C(C)(C)C)OCOC(=O)C(C)(C)C | 25 | > 100 |  | 
13 | CC(C)=CCC/C(C)=C\CC/C(C)=C/CC(P(=O)(O)O)P(=O)(O)O | 50 |  |  | 
14 | CC(C)=CCC/C(C)=C\CC(P(=O)(O)O)P(=O)(O)O | >50 | > 100 | inactive | 
15 | CC(C)=CCC/C(C)=C/CC/C(C)=C\CC(P(=O)(O)O)P(=O)(O)O | >50 |  |  | 
16 | CC(C)=CCC/C(C)=C\CC/C(C)=C/CC(P(=O)(OCOC(=O)C(C)(C)C)OCOC(=O)C(C)(C)C)P(=O)(OCOC(=O)C(C)(C)C)OCOC(=O)C(C)(C)C | 10 | 2.7 |  | 
17 | CC(C)=CCC/C(C)=C\CC(CC=C(C)C)(P(=O)(OCOC(=O)C(C)(C)C)OCOC(=O)C(C)(C)C)P(=O)(OCOC(=O)C(C)(C)C)OCOC(=O)C(C)(C)C | 5 | 21 | inactive | Activity (K562 [3]): Active
18 | CC(C)=CCC/C(C)=C/CC(P(=O)(OCOC(=O)C(C)(C)C)OCOC(=O)C(C)(C)C)P(=O)(OCOC(=O)C(C)(C)C)OCOC(=O)C(C)(C)C | 10 | 8.1 | inactive | Activity [5]: 100%; Activity [7]: 99%
19 | CC(C)=CCC/C(C)=C\CC/C(C)=C\CC(P(=O)(OCOC(=O)C(C)(C)C)OCOC(=O)C(C)(C)C)P(=O)(OCOC(=O)C(C)(C)C)OCOC(=O)C(C)(C)C | >50 | 2.9 |  | 
20 | CC(C)=CCC/C(C)=C\CC(C/C=C(/C)CCC=C(C)C)(P(=O)(O)O)P(=O)(O)O | 25 | > 100 |  | 
21 | CC(C)=CCC/C(C)=C/CC/C(C)=C\CC(P(=O)(OCOC(=O)C(C)(C)C)OCOC(=O)C(C)(C)C)P(=O)(OCOC(=O)C(C)(C)C)OCOC(=O)C(C)(C)C | >50 | 2 |  | 
22 | CC(C)=CCC/C(C)=C\CC(C/C=C(/C)CCC=C(C)C)(P(=O)(OCOC(=O)C(C)(C)C)OCOC(=O)C(C)(C)C)P(=O)(OCOC(=O)C(C)(C)C)OCOC(=O)C(C)(C)C | 10 | > 100 |  | 
23 | CC(C)=CCC/C(C)=C/CC(C/C=C(\C)CCC=C(C)C)(P(=O)(O)O)P(=O)(O)O [DIGERANYL BISPHOSPHONATE] | 25 | > 100 |  | 
24 | CC(C)=CCC/C(C)=C/CC/C(C)=C/CC(P(=O)(O)O)P(=O)(O)O | 10 | 90 |  | Activity [8]: 42%
